Calls of active or inactive are those of the source. The calls are words filed in the database; no cut-off is given here.
Assays:
HCT-116 [1] = assay: Cytotoxicity against human HCT116 cells after 72 hrs by MTT assay; type: functional, cell-based; conditions: HCT-116, 72 h
Summary of the method: (§1)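 Cells seeded on day 0 at 1 × 10^4 to 3 × 10^4 cells/mL (adherent lines in DMEM, MOLT-4 in suspension in RPMI, 10% FBS, 37 °C, 5% CO2); 10-fold dilutions 10−8–10−4 M for 72 h; MTT, OD 570 nm; percentage growth versus time-zero and control; IC50 by linear regression; quadruplicate, at least two experiments.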

NCI-H460 = assay: Cytotoxicity against human H460 cells after 72 hrs by MTT assay; type: functional, cell-based; conditions: NCI-H460, 72 h; summary of the method: as §1
MOLT-4 = assay: Cytotoxicity against human MOLT4 cells after 72 hrs by MTT assay; type: functional, cell-based; conditions: MOLT-4, 72 h; summary of the method: as §1
MCF7 = assay: Cytotoxicity against human MCF7 cells after 72 hrs by MTT assay; type: functional, cell-based; conditions: MCF7, 72 h; summary of the method: as §1
SW-620 = assay: Cytotoxicity against human SW620 cells after 72 hrs by MTT assay; type: functional, cell-based; conditions: SW-620, 72 h; summary of the method: as §1
[2] = target: DNA topoisomerase 2-alpha (Homo sapiens) (UniProt P11388); assay: Inhibition of human topoisomerase 2-mediated DNA cleavage at 50 uM incubated for 45 mins followed by enzyme addition measured after 30 mins by agarose gel electrophoresis
Summary of the method: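 Compounds (50 μM) incubated with 350 ng supercoiled pUC19 before topoisomerase II addition; gel quantified for percentage poisoning normalized to etoposide at the same concentration.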

Nucleic Acid [3] = assay: Binding affinity to calf thymus DNA assessed as change in melting temperature at drug/base pair ratio of 0.5 by UV-visible spectrophotometric analysis; type: nucleic-acid assay; conditions: Bos taurus
Summary of the method: (§2)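 Melting: 20 μM CT-DNA or poly(dAdT)2 alone or with compound (drug/base pair ratio 0.01−0.5) in BPE buffer (6 mM Na2HPO4, 2 mM NaH2PO4, 1 mM EDTA, pH 7.1); A260 read each minute from 20 to 100 °C at 1 °C/min; Tm from midpoint of hyperchromic transition (first-derivative plots); ΔTm = Tm[drug+DNA] − Tm[DNA alone].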

Nucleic Acid [4] = assay: Binding affinity to calf thymus DNA assessed as change in melting temperature at drug/base pair ratio of 0.25 by UV-visible spectrophotometric analysis; type: nucleic-acid assay; conditions: Bos taurus; summary of the method: as §2
Nucleic Acid [5] = assay: Binding affinity to radiolabeled Pvu2 DNA after 15 mins by Dnase1 footprinting assay; type: nucleic-acid assay
Summary of the method: (§3)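 265 bp EcoRI/PvuII pBluescript fragment, 3′-end labeled with α-[32P]dATP by Klenow. Compounds at increasing concentrations pre-equilibrated with DNA 15 min at 37 °C, then DNase I (final 0.002 unit/mL) in 20 mM NaCl, 2 mM MgCl2, 2 mM MnCl2, pH 7.3, 4 min digestion; products resolved on denaturing 8% polyacrylamide/8 M urea gel, G-track for base positions.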

Nucleic Acid [6] = assay: Binding affinity to AT rich site of Pvu2 DNA by densitometric analysis; type: nucleic-acid assay; summary of the method: as §3
[7] = target: T1, DNA topoisomerase 1 (Homo sapiens) (UniProt P11387); assay: Inhibition of human topoisomerase 1-mediated supercoiled pUC19 plasmid DNA relaxation at 0.5 to 2 uM incubated for 45 mins followed by enzyme addition measured after 30 mins by agarose gel electrophoresis
T1 sequence (whole entry): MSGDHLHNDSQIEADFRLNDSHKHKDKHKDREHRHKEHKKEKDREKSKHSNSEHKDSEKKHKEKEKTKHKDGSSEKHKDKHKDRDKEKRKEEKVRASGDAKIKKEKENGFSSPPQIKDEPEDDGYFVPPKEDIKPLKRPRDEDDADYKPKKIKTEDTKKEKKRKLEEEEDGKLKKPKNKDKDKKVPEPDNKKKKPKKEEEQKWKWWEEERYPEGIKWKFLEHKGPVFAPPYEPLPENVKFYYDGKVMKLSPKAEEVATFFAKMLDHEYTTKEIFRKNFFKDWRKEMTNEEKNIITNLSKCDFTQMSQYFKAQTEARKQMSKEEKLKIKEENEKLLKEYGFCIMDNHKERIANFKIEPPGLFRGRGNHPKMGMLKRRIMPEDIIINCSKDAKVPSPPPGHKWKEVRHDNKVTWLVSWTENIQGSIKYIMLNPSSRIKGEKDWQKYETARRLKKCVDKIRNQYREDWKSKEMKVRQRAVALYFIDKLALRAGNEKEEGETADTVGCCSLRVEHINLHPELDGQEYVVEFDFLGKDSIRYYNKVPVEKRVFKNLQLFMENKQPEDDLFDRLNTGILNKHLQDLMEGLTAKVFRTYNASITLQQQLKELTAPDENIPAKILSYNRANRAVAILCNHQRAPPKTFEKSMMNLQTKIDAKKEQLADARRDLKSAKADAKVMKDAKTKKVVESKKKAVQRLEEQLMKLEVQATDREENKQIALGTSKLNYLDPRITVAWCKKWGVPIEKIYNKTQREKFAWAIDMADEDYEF
Summary of the method: (§4)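 Graded compound concentrations preincubated with supercoiled pUC19, then 4 units human topoisomerase I, 37 °C for 45 min in relaxation buffer; stopped with 0.25% SDS and 250 μg/mL proteinase K, 30 min at 50 °C; 1% agarose gel without ethidium bromide, 2 h at 120 V in TBE, then stained with ethidium bromide.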

[8] = target: T1, DNA topoisomerase 1 (Homo sapiens); assay: Inhibition of human topoisomerase 1-mediated DNA cleavage at 10 uM incubated for 45 mins followed by enzyme addition measured after 30 mins by agarose gel electrophoresis
Summary of the method: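 Topo I cleavage run like the relaxation assay (pUC19, 4 units human topoisomerase I, 37 °C, 45 min; SDS/proteinase K stop), but samples run on 1% agarose gel containing ethidium bromide; camptothecin 20 μM as poisoning control.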

Nucleic Acid [9] = assay: Binding affinity to calf thymus DNA assessed as change in melting temperature at drug/base pair ratio of 0.025 by UV-visible spectrophotometric analysis; type: nucleic-acid assay; conditions: Bos taurus; summary of the method: as §2
Nucleic Acid [10] = assay: Binding affinity to calf thymus DNA assessed as change in melting temperature at drug/base pair ratio of 0.01 by UV-visible spectrophotometric analysis; type: nucleic-acid assay; conditions: Bos taurus; summary of the method: as §2
HCT-116 [11] = assay: Induction of cell cycle arrest in human HCT116 cells assessed as accumulation at G1 phase at 1 to 5 uM by propidium iodide based flow cytometry; type: functional; conditions: TDE = time-dependent effect
Summary of the method: (§5)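 HCT116 cells (2 × 10^5 per well) treated after 24 h with 1 or 5 μM for 24 and 48 h; floating and attached cells pooled, fixed in 70% ethanol, stained with 50 μg/mL propidium iodide plus RNase A; 20 000 events by flow cytometry; phase percentages from DNA histograms; duplicate, repeated at least twice.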

HCT-116 [12] = assay: Induction of cell cycle arrest in human HCT116 cells assessed as accumulation at G1 phase after 24 to 48 hrs by propidium iodide based flow cytometry; type: functional; summary of the method: as §5
Nucleic Acid [13] = assay: Binding affinity to calf thymus DNA assessed as change in melting temperature at drug/base pair ratio of 0.1 by UV-visible spectrophotometric analysis; type: nucleic-acid assay; conditions: Bos taurus; summary of the method: as §2
HCT-116 [14] = assay: Induction of cell cycle arrest in human HCT116 cells assessed as accumulation at G2/M phase after 24 to 48 hrs by propidium iodide based flow cytometry; type: functional; summary of the method: as §5
HCT-116 [15] = assay: Induction of cell cycle arrest in human HCT116 cells assessed as accumulation at G2/M phase at 1 to 5 uM by propidium iodide based flow cytometry; type: functional; conditions: TDE = time-dependent effect; summary of the method: as §5
[16] = target: T1, DNA topoisomerase 1 (Homo sapiens); assay: Inhibition of human topoisomerase 1-mediated supercoiled pUC19 plasmid DNA relaxation at 50 uM incubated for 45 mins followed by enzyme addition measured after 30 mins by agarose gel electrophoresis; summary of the method: as §4
Nucleic Acid [17] = assay: Binding affinity to calf thymus DNA assessed as DNA intercalation at 50 uM by circular dichroism spectra analysis; type: nucleic-acid assay; conditions: Bos taurus
Summary of the method: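 CD: 50 μM compound with 200 μM CT-DNA in BPE buffer, alone or plus 10 or 100 mM NaCl; spectra 480–230 nm, 10 mm quartz cell, 20 °C; compound without DNA as control for intrinsic CD.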

DNA topoisomerase 2-alpha (Homo sapiens), sequence (P11388 whole entry): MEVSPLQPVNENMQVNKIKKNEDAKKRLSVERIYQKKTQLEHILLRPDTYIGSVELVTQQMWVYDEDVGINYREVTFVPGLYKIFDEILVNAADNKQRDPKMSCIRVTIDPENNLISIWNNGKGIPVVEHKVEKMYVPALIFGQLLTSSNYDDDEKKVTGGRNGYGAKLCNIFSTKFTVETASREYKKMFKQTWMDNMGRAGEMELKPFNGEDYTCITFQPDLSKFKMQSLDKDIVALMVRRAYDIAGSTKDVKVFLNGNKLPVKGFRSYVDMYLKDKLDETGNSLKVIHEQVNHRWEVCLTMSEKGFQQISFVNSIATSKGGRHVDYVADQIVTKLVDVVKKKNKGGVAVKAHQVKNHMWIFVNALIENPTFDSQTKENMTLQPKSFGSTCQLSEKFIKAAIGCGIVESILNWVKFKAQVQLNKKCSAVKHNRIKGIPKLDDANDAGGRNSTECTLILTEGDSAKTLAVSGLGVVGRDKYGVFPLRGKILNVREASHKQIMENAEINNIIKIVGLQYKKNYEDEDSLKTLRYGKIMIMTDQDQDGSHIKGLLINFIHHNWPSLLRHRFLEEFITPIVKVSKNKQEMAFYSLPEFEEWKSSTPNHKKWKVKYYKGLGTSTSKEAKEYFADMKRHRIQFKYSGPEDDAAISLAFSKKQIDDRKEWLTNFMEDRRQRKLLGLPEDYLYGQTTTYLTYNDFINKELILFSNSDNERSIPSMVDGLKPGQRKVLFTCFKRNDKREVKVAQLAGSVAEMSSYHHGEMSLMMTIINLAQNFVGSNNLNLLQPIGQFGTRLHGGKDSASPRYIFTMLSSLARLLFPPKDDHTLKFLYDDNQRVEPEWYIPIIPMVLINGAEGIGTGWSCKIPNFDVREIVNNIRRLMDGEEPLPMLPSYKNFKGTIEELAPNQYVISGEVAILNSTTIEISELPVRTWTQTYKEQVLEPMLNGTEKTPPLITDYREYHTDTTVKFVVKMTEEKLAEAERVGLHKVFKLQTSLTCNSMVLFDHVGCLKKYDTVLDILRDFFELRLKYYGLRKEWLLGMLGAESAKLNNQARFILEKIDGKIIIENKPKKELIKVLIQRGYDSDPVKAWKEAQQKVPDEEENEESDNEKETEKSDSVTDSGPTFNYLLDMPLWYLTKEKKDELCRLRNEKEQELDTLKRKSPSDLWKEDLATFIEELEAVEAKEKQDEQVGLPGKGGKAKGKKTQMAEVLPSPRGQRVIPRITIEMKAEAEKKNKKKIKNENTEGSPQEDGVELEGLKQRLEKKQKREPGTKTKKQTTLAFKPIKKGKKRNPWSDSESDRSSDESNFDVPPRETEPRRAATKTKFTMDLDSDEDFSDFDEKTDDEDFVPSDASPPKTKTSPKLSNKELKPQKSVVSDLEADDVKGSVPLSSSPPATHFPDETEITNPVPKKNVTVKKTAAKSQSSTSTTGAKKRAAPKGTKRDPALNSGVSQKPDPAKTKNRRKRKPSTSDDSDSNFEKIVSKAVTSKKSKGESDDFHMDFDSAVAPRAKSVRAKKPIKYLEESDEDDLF

| SMILES | IC50 (HCT-116 [1]) [nM] | IC50 (NCI-H460) [nM] | IC50 (MOLT-4) [nM] | IC50 (MCF7) [nM] | IC50 (SW-620) [nM] | inhibition [2] | also measured |
| --- | --- | --- | --- | --- | --- | --- | --- |
| CN(C)CCCNC(=O)c1ccc2[nH]c(=O)c3sc4cc([N+](=O)[O-])ccc4c3c2c1 | 2000 | 23000 | 2000 | 3000 | 2000 |  |  |
| Cn1c(=O)c2sc3ccccc3c2c2cc(C#N)ccc21 | > 10000 | > 10000 | 8700 | > 10000 | > 10000 |  |  |
| CN(C)CCCNC(=O)c1ccc(NC(=O)c2sc3cc([N+](=O)[O-])ccc3c2Cl)cc1 | 2000 | 2000 | 2000 | 2000 | 1000 |  |  |
| COc1cc([C@@H]2c3cc4c(cc3[C@@H](O[C@@H]3O[C@@H]5CO[C@@H](C)O[C@H]5[C@H](O)[C@H]3O)[C@H]3COC(=O)[C@H]23)OCO4)cc(OC)c1O |  |  |  |  |  | Active |  |
| CN(C)CCCNC(=O)c1ccc(NC(=O)c2sc3cc(Br)ccc3c2Cl)cc1 | 2000 | 2000 | 2000 | 2000 | 2000 |  |  |
| CCOC(=O)c1ccc2c(c1)sc1c(=O)[nH]c3ccc(C(=O)NCCCN(C)C)cc3c12 | 2000 | 3000 | 1000 | 3000 | 1000 |  |  |
| O=c1[nH]c2ccccc2c2c1sc1cc(C3=NCCN3)ccc12 | 1300 | 1200 | 800 | 1500 | 1200 | Active | ΔTm (Nucleic Acid [3]): 14.6 °C; ΔTm (Nucleic Acid [4]): 11 °C; Activity (Nucleic Acid [5]): Active; Activity (Nucleic Acid [6]): inactive; inhibition [7]: Active; inhibition [8]: Active |
| O=c1[nH]c2ccc(C3=NCCN3)cc2c2c1sc1ccccc12 | 900 | 1600 | 800 | 1400 | 700 | Active | ΔTm (Nucleic Acid [4]): 18 °C; Activity (Nucleic Acid [5]): Active; Activity (Nucleic Acid [6]): inactive; ΔTm (Nucleic Acid [9]): 0.9 °C; ΔTm (Nucleic Acid [10]): 0 °C; Activity (HCT-116 [11]): tde; Activity (HCT-116 [12]): Dose-dependent effect; ΔTm (Nucleic Acid [13]): 4.9 °C; inhibition [7]: Active; Activity (HCT-116 [14]): Dose-dependent effect; Activity (HCT-116 [15]): tde |
| Cc1ccc2c(c1)sc1c(=O)[nH]c3ccc(C(=O)NCCCN(C)C)cc3c12 | 1000 | 2000 | 1000 | 2000 | 400 |  |  |
| Cn1c(=O)c2sc3sccc3c2c2cc(C#N)ccc21 | > 10000 | > 10000 | 4800 | > 10000 | > 10000 |  |  |
| CN(C)CCCNC(=O)c1ccc(NC(=O)c2sc3ccccc3c2Cl)cc1 | 7000 | 3000 |  | 7000 |  |  |  |
| O=c1[nH]c2ccc(C3=NCCN3)cc2c2c1sc1cc(C3=NCCN3)ccc12 | ≥ 10000 | ≥ 10000 | 3000 | ≥ 10000 | ≥ 10000 | Active | ΔTm (Nucleic Acid [4]): 22.4 °C; Activity (Nucleic Acid [5]): Active; Activity (Nucleic Acid [6]): inactive; ΔTm (Nucleic Acid [9]): 0 °C; ΔTm (Nucleic Acid [10]): 0 °C; ΔTm (Nucleic Acid [13]): 15.7 °C; inhibition [7]: Active |
| CN(C)CCCNC(=O)c1ccc2[nH]c(=O)c3sc4ccccc4c3c2c1 | 1000 | 2000 | 1000 | 2000 | 1000 |  |  |
| Cc1ccc2c(Cl)c(C(=O)Nc3ccc(C(=O)NCCCN(C)C)cc3)sc2c1 | 3000 | 2000 | 2000 | 3000 | 2000 |  |  |
| Cn1c(=O)c2sc3sccc3c2c2cc(C3=NCCN3)ccc21 | 1000 | 1000 | 2000 | 2000 | 300 |  |  |
| O=C(Nc1ccccc1)c1sc2cc(C3=NCCN3)ccc2c1Cl | 2800 | 1400 | 2000 | 2000 | 1300 | Active | ΔTm (Nucleic Acid [3]): 3.8 °C; ΔTm (Nucleic Acid [4]): 3 °C; inhibition [16]: Active; Activity (Nucleic Acid [5]): Active; Activity (Nucleic Acid [6]): inactive; Activity (Nucleic Acid [17]): inactive |
| Cn1c(=O)c2sc3ccccc3c2c2cc(C3=NCCN3)ccc21 | 400 | 600 | 400 | 1300 | 200 | inactive | ΔTm (Nucleic Acid [3]): 15.6 °C; ΔTm (Nucleic Acid [4]): 10.7 °C; Activity (Nucleic Acid [5]): Active; Activity (Nucleic Acid [6]): inactive; Activity (HCT-116 [11]): tde; Activity (HCT-116 [12]): Dose-dependent effect; inhibition [7]: Active; Activity (HCT-116 [14]): Dose-dependent effect; Activity (HCT-116 [15]): tde |
| CN(C)CCCNC(=O)c1ccc2[nH]c(=O)c3sc4cc(Br)ccc4c3c2c1 | 400 | 2000 | 1000 | 2000 | 400 |  |  |
| Cn1c(=O)c2sc3cc(C#N)ccc3c2c2ccccc21 | > 10000 | > 10000 | ≥ 10000 | > 10000 | > 10000 |  |  |
| CCOC(=O)c1ccc2c(Cl)c(C(=O)Nc3ccc(C(=O)NCCCN(C)C)cc3)sc2c1 | 3000 | 2000 | 2000 | 5000 | 2000 |  |  |
